Data: ChEMBL document CHEMBL3826885, “Similarities and differences in affinity and binding modes of tricyclic pyrimido- and pyrazinoxanthines at human and rat adenosine receptors” (Bioorg Med Chem, 2016)
pKi: −log10 of the molar value.

Legend:
Adenosine receptor A2a [1] = molecular target: T1, Adenosine receptor A2a (Homo sapiens, UniProt P29274); assay: Displacement of [3H]MSX2 from recombinant human adenosine receptor A2a expressed in CHO cell membranes at 1 uM
How it was run: (§1)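 Membranes came from CHO cells expressing recombinant receptors (human A1, A2A, A2B, A3; rat A2B, A3). Radioligands were [3H]CCPA for A1 and [3H]PSB-11 or [3H]NECA for A3. A single high concentration was screened first, in three experiments for A1/A2A and two for A2B/A3. Full inhibition curves spanning at least 3 log units were run for potent compounds.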

[2] = molecular target: T2, Adenosine receptor A3 (Rattus norvegicus) (UniProt P28647); assay: Displacement of [3H]NECA from recombinant rat adenosine receptor A3 expressed in CHO cell membranes at 1 uM; how it was run: as §1
T2 sequence (whole entry): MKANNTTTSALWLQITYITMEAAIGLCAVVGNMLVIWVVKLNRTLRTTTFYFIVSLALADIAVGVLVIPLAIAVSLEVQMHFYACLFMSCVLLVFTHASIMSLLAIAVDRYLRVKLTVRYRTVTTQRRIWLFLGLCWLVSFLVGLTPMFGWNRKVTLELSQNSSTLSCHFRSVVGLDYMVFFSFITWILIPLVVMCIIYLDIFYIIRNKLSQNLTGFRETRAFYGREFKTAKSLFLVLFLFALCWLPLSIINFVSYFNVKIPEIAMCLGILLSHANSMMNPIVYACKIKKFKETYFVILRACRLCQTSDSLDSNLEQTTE

[3] = molecular target: T3, Adenosine receptor A2b (Rattus norvegicus) (UniProt P29276); assay: Displacement of [3H]PSB-603 from recombinant rat adenosine receptor A2b expressed in CHO cell membranes at 1 uM; how it was run: as §1
T3 sequence (whole entry): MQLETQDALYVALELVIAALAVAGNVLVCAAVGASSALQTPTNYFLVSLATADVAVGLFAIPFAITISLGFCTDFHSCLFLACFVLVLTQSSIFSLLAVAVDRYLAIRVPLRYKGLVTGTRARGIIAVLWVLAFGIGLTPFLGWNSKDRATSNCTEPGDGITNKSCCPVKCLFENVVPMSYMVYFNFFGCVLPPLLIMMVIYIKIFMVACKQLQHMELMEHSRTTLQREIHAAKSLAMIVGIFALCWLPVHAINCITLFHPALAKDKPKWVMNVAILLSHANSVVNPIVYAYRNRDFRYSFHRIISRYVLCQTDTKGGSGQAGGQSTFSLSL

Adenosine receptor A3 [4] = molecular target: T4, Adenosine receptor A3 (Homo sapiens, UniProt P0DMS8); assay: Displacement of [3H]PSB-11 from recombinant human adenosine receptor A3 expressed in CHO cell membranes
T4 sequence (P0DMS8 whole entry): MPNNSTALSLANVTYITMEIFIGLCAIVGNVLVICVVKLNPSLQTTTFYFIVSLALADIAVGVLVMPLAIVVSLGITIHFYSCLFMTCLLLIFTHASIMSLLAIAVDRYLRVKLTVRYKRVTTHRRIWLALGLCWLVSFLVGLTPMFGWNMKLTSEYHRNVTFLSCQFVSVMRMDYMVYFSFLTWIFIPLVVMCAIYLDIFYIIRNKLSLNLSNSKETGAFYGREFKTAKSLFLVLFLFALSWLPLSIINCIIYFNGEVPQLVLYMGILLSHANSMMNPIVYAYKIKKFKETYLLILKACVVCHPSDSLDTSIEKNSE

Adenosine receptor A3 [5] = molecular target: T5, Adenosine receptor A3 (Rattus norvegicus, UniProt P28647); assay: Displacement of [3H]NECA from recombinant rat adenosine receptor A3 expressed in CHO cell membranes
T5 sequence (P28647 whole entry): T2 sequence (whole entry)
How it was run: (§2)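 Membranes came from CHO cells expressing recombinant receptors (human A1, A2A, A2B, A3; rat A2B, A3). Radioligands were [3H]CCPA for A1 and [3H]PSB-11 or [3H]NECA for A3. A single high concentration was screened first, in three experiments for A1/A2A and two for A2B/A3.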

[6] = molecular target: T6, Adenosine receptor A3 (Homo sapiens) (UniProt P0DMS8); assay: Displacement of [3H]PSB11 from recombinant human adenosine receptor A3 expressed in CHO cell membranes at 1 uM; how it was run: as §1
T6 sequence (whole entry): T4 sequence (P0DMS8 whole entry)

Adenosine receptor A1 = molecular target: T7, Adenosine receptor A1 (Homo sapiens, UniProt P30542); assay: Displacement of [3H]CCPA from recombinant human adenosine receptor A1 expressed in CHO cell membranes; how it was run: as §1
T7 sequence (P30542 whole entry): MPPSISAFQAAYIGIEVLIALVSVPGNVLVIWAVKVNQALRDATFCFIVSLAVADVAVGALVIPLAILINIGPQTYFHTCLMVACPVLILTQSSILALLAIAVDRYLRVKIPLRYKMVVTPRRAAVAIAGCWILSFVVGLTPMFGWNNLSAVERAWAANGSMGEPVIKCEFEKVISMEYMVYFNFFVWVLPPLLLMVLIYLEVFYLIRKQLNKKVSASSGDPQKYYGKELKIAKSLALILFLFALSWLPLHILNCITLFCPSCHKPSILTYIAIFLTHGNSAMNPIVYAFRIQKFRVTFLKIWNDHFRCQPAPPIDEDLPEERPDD

Adenosine receptor A2b [7] = molecular target: T8, Adenosine receptor A2b (Rattus norvegicus, UniProt P29276); assay: Displacement of [3H]PSB-603 from recombinant rat adenosine receptor A2b expressed in CHO cell membranes; how it was run: as §2
T8 sequence (P29276 whole entry): T3 sequence (whole entry)

Adenosine receptor A2a [8] = molecular target: Adenosine receptor A2a (Rattus norvegicus, UniProt P30543); assay: Displacement of [3H]MSX2 from adenosine receptor A2a in rat brain striatal membranes; assay type: cell membranes, Membrane
How it was run: (§3)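 Native rat receptors: A1 in brain cortical membranes with [3H]CCPA, A2A in brain striatal membranes, from frozen unstripped rat brains. Compounds were first screened at a single high concentration in three independent experiments. Active compounds then had full inhibition curves over at least 3 orders of magnitude of concentration.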

[9] = molecular target: T9, Adenosine receptor A2b (Homo sapiens) (UniProt P29275); assay: Displacement of [3H]PSB-603 from recombinant human adenosine receptor A2b expressed in CHO cell membranes at 1 uM; how it was run: as §1
T9 sequence (whole entry): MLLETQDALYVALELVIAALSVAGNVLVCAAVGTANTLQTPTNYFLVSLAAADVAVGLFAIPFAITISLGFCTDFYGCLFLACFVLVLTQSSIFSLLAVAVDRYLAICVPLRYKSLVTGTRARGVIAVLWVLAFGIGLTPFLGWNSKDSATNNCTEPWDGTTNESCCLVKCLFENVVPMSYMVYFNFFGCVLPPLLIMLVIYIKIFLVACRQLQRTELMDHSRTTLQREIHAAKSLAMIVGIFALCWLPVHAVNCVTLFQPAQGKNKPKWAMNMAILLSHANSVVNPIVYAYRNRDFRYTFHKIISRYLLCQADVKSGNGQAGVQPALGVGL

[10] = molecular target: Adenosine receptor A2a (Rattus norvegicus) (UniProt P30543); assay: Displacement of [3H]MSX2 from Adenosine receptor A2a in rat brain striatal membranes at 1 uM; assay type: cell membranes; conditions: Membrane; how it was run: as §3
Adenosine receptor A2b [11] = molecular target: T10, Adenosine receptor A2b (Homo sapiens, UniProt P29275); assay: Displacement of [3H]PSB-603 from recombinant human adenosine receptor A2b expressed in CHO cell membranes; how it was run: as §2
T10 sequence (P29275 whole entry): T9 sequence (whole entry)

Adenosine receptor A2a [12] = molecular target: T1, Adenosine receptor A2a; assay: Displacement of [3H]MSX2 from recombinant human adenosine receptor A2a expressed in CHO cell membranes; how it was run: as §1
[13] = molecular target: T11, Adenosine receptor A1 (Homo sapiens) (UniProt P30542); assay: Displacement of [3H]CCPA from recombinant human adenosine receptor A1 expressed in CHO cell membranes at 1 uM; how it was run: as §1
T11 sequence (whole entry): T7 sequence (P30542 whole entry)

T1 sequence (P29274 whole entry): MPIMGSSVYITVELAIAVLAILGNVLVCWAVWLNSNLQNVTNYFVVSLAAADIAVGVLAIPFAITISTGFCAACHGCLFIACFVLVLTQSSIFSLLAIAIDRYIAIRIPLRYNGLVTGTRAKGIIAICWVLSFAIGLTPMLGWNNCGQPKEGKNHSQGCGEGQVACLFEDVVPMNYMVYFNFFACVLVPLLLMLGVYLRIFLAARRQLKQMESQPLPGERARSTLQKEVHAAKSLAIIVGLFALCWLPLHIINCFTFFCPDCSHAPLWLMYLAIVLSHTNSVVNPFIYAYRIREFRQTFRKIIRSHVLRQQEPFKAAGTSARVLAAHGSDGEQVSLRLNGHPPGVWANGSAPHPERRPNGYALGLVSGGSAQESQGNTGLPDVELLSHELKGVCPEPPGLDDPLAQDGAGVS
Chain of Adenosine receptor A2a (Rattus norvegicus, UniProt P30543) (P30543 whole entry): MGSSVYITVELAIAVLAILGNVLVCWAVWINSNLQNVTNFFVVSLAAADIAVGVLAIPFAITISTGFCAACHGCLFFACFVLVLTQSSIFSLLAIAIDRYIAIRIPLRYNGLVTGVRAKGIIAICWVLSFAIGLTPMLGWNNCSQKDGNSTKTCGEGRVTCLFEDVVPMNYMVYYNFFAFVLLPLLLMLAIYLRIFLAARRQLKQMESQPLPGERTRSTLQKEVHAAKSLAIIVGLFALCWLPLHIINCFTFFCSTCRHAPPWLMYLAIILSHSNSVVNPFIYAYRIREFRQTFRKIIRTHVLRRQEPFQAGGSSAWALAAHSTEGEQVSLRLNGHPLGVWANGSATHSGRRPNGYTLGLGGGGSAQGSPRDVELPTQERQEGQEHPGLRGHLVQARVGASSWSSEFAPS
Chain of Adenosine receptor A2a (Rattus norvegicus) (P30543 whole entry): as above

inhibition (Adenosine receptor A2a [1]) [%]	inhibition [2] [%]	inhibition [3] [%]	pKi (Adenosine receptor A3 [4])	pKi (Adenosine receptor A3 [5])	inhibition [6] [%]	pKi (Adenosine receptor A1)	pKi (Adenosine receptor A2b [7])	pKi (Adenosine receptor A2a [8])	inhibition [9] [%]	inhibition [10] [%]	pKi (Adenosine receptor A2b [11])	pKi (Adenosine receptor A2a [12])	inhibition [13] [%]	Structure (SMILES)
64	15	38	6.51	< 6.00	75	5.81	5.96	6.25	87	64	6.96	6.26	27	CCCCn1c(=O)c2c(nc3n2CCCN3CCc2ccc(OCCN(CC)CC)cc2)n(CCCC)c1=O
57	6	-2	< 6.00	< 6.00	-3	< 6.00	< 6.00	6.47	6	53	< 6.00	6.25	1	CCN(CC)CCOc1ccc(CCN2CCCn3c2nc2c3c(=O)n(C)c(=O)n2C)cc1
